# From PubChem BioAssay
# Only some compounds are listed: those with a hit (about 3.5% of all), similar ones and a draw of the others.
# RGS4 act = RGS4 potentiation or activation; hit rate 0.92% among 310,000; HEK293 M3R/inducible RGS4, carbachol calcium flux Fluo4; active compounds read low; AID 463111; B-score at 10 µM;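 active = B-score of the integrated calcium signal more than 4 SD below the library mean, with starting fluorescence not abnormally high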;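 note: negative B-score means reduced calcium response which marks RGS4 activation or potentiation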
#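 Assay system: Inducible-RGS4 HEK293 cells carrying M3 receptor | Schedule: Compound preincubation 20 min at room temperature before agonist | Signal: Kinetic calcium fluorescence imaging with Fluo4-AM dye, 2 µM | Read-out basis: B score from integrated fluorescence ratio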
# MrgX1 antag = blocks BAM8-22 activation of human MrgX1 receptor. MRGX1-HEK293 calcium flux, Fluo-4, BAM8-22 antagonism; active compounds read low. B-score at 10 µM. hit rate 1.3% among 310,000. Q96LB2;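 active = calcium-response B-score plate-corrected more than 3 library SD below zero, starting fluorescence within 5 deviations, no agonist response on first addition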;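 note: peak minus trough fluorescence over baseline after final BAM8-22 challenge near maximal dose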
# Target sequence (Q96LB2 whole entry, looked up): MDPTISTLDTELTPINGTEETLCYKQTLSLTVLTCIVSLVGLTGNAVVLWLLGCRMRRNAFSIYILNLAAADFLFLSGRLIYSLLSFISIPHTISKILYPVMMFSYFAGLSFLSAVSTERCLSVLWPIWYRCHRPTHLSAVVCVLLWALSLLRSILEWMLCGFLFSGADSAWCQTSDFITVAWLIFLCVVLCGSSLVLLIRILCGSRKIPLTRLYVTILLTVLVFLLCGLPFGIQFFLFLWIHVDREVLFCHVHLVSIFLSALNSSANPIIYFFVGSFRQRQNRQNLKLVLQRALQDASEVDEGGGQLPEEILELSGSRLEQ
# MrgX1 agonist = human MrgX1 receptor agonism, primary screen; MrgX1-HEK293 cells, Fluo-4 calcium fluorescence, agonist mode; active compounds read high; B-score at 10 µM; hit rate 0.44% among 310,000;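 active = calcium response B-score plate-corrected fluorescence ratio at least 3 library SD, with starting fluorescence B-score inside 5 SD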
#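 Material: MrgX1-expressing HEK293 cells / Dosing: compound as first of three additions / Incubation: overnight seeding, then 1 h dark dye loading / Signal: Fluo-4 NW calcium fluorescence / Evaluation: B-scored fluorescence response ratio / Benchmarks: positive and negative control wells on each plate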
# MrgX1 allo act = human MrgX1 positive allosteric modulation, primary screen; Q96LB2; MrgX1-HEK293, Fluo-4 calcium flux, FDSS; active compounds read high; B-score at 10 µM; hit rate 0.63% among 310,000; AID 588675;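 active = plate-corrected calcium response at least 3 library SD above typical, normal starting fluorescence, not activating the receptor alone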;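 note: compound read alongside a low EC10 to EC30 dose of BAM8-22 agonist; peak minus trough fluorescence over baseline measured at the second addition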
# RGS4 inh = human RGS4 inhibition; P49798; HEK293 M3R/RGS4 inducible, Fluo-4 calcium flux; active compounds read high; triggered by carbachol at its EC20; B-score at 10 µM; hit rate 0.45% among 310,000; AID 463165;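 active = B-score, a plate-corrected calcium signal, over three deviations above library mean, with baseline fluorescence within five deviations of library mean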;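 note: RGS4 expression induced by doxycycline in cells with stable M3 receptor; B-score is computed from the integrated fluorescence ratio over baseline after carbachol; higher B-score means a larger calcium signal and so more RGS4 inhibition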
# Target sequence (P49798 whole entry, looked up): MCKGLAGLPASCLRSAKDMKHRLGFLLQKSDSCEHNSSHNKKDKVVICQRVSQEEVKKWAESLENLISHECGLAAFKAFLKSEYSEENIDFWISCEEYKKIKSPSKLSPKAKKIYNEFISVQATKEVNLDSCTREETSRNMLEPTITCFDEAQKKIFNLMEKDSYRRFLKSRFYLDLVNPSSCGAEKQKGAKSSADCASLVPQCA
# MrgX1 ag reconf = confirmation of human MrgX1 receptor agonists | shares compounds with MrgX1 agonist | MrgX1-HEK293, Fluo-4 calcium fluorescence, FDSS | activation, % at 10 µM | hit rate 78% among 600 | AID 602412;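 active = calcium signal rise, corrected for plate position, at least 3 library SD high, with starting brightness within 5 such deviations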
# HEK293 Ca flux = activity in parental HEK293 cells lacking MrgX1; fluorescence ratio F(max-min)/F0 at 10 µM; shares compounds with MrgX1 antag; AID 624111; hit rate 2% among 4,000; Fluo-4 calcium fluorescence, FDSS;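 active = duplicate-averaged calcium fluorescence ratio at least three times the standard deviation of buffer wells, a nonspecific response in parental cells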
# HEK293 Ca counter = MrgX1 allosteric activator counter-screen hit in parental HEK293 cells; shares compounds with MrgX1 antag; parental HEK293 calcium flux, Fluo-4 fluorescence ratio; active compounds read high; fluorescence ratio F(max-min)/F0 at 10 µM; hit rate 0.4% among 4,000;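 active = calcium fluorescence ratio, averaged over duplicates, at least 3 SD of the buffer-well ratio, meaning a nonspecific response in receptor-free cells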;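 note: untransfected parental HEK293 lacking MrgX1 used as counterscreen for MrgX1 allosteric activators; fluorescence change taken during the second addition on a kinetic imager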
# HEK293 Ca cntr2 = MrgX1 activator counter-screen hit in parental HEK293 cells | shares compounds with MrgX1 antag | Fluo-4 calcium fluorescence (FDSS); active compounds read high | fluorescence ratio F(max-min)/F0 at 10 µM | hit rate 8.7% among 4,000 | AID 624115;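 active = calcium fluorescence ratio at least three times the spread of buffer wells, meaning a non-specific response in parental cells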
# * = called active by the depositor; i = inactive; . = not tested or not shown.
SMILES,RGS4 act,MrgX1 antag,MrgX1 agonist,MrgX1 allo act,RGS4 inh,MrgX1 ag reconf,HEK293 Ca flux,HEK293 Ca counter,HEK293 Ca cntr2
O=C(NC(=S)NNC(=O)[C@H]1C[C@@H]1c1ccccc1)c1cccc(F)c1,i,i,159*,i,i,600%*,i,i,105*
CC1(C)CSC(=NCc2ccccc2)N1C(=O)c1cccc([N+](=O)[O-])c1,i,i,84*,i,i,505%*,i,i,103*
COc1ccc2nc(SCC(=O)N(C)CC(=O)Nc3ccc(F)cc3)[nH]c2c1,i,i,i,i,i,.,.,.,.
CC(c1ccccc1)C1CC(=O)N(Cc2ccco2)C1=O (centres undefined),i,i,i,i,i,.,.,.,.
Cc1ccc(N2C(=O)C(F)(F)C2c2ccccc2)cc1 (centres undefined),i,i,i,i,i,.,.,.,.
Nc1nc2ccccc2cc1-c1cccs1,i,i,45*,i,i,196%*,i,i,i
COc1ccc(S(=O)(=O)Nc2ccccc2N2CCOCC2)cc1[N+](=O)[O-],i,i,i,i,i,.,.,.,.
COC(=O)C1=C(C)OC(N)=C(C#N)C1c1cc(OC)c(OCC(N)=O)cc1Cl (centres undefined),i,i,43*,i,i,230%*,i,i,56*
O=C(NCCNC(=O)c1cnccn1)c1cccc(Cl)c1,i,i,i,i,i,.,.,.,.
CN1c2ccccc2C(O)=C(C(=O)Nc2ccccc2)S1(=O)=O,i,i,41*,i,i,i,i,i,i
CCn1c(SCC(=O)OC)nc2sc3c(c2c1=O)CC(C)(C)OC3,i,i,i,i,i,.,.,.,.
O=C(COC(=O)c1nc(Cl)ccc1Cl)Nc1ccc2c(c1)OCO2,i,i,28*,i,i,i,i,i,i
COc1cc(C(C)=O)ccc1Oc1ncnc2c1cnn2-c1ccc(F)cc1,i,i,i,i,i,.,.,.,.
c1ccc2c(c1)NC1(CCCC1)n1c-2nc2ccccc21,i,i,29*,i,i,144%*,i,i,i
CC(C)(C)c1cc(C(c2cccnc2)N2CCN(CCO)CC2)cc(C(C)(C)C)c1O (centres undefined),i,i,32*,i,i,263%*,i,i,53*
COc1ccc(CCNc2oc(COc3ccccc3F)nc2C#N)cc1OC,.,i,i,i,.,.,.,.,.
CN1CCN(c2nc3c(c(=O)n(C)c(=O)n3C)n2Cc2cccc3ccccc23)CC1,i,i,i,i,i,.,.,.,.
O=[N+]([O-])c1ccccc1S(=O)(=O)Nc1nc2ccccc2s1,i,i,i,i,i,.,.,.,.
Cc1ccc(/C=c2\sc3n(c2=O)CN(c2ccc(Br)cc2)CN=3)o1,i,i,i,i,i,.,.,.,.
C[N+](C)(C)CCOC(N)=O,.,i,118*,i,.,547%*,i,i,112*
Cc1ccc(S(=O)(=O)C(C#N)c2nc3ccccc3nc2N2CCCC2)cc1 (centres undefined),i,i,30*,i,i,i,i,i,52*
Oc1ccccc1-c1nnc2n1CCCCC2,i,i,27*,i,i,i,i,i,i
Cc1ccc(N2C=Nc3ccc(C)c4nc(C)cc2c34)cc1,i,i,28*,i,i,98%*,i,i,i
O=C(c1ccc([N+](=O)[O-])cc1)N(Cc1ccc(Br)cc1)N1C(=O)CCCC1=O,i,i,71*,i,i,521%*,i,i,96*
O=C(CNS(=O)(=O)c1ccc(Br)s1)NCCc1ccc(Cl)cc1,i,i,i,i,i,.,.,.,.
SMILES,RGS4 act,MrgX1 antag,MrgX1 agonist,MrgX1 allo act,RGS4 inh,MrgX1 ag reconf,HEK293 Ca flux,HEK293 Ca counter,HEK293 Ca cntr2
COc1cc(C(=O)Nc2nc(C)cc(C)n2)cc(OC)c1OC,i,i,i,i,i,.,.,.,.
Cc1ccc(-c2csc(N=C(N)N)n2)c(C)c1,i,i,76*,i,i,104%*,i,i,i
CCCn1c2ccccc2c2nnc(SCCN3CCOCC3)nc21,i,i,i,i,i,.,.,.,.
COc1ccccc1Oc1ccnc2cc(Cl)ccc12,i,i,30*,i,i,103%*,i,i,i
COc1ccc(Cl)cc1C(=O)Nc1ccc(CN2CCCCC2)cc1,i,i,i,i,i,.,.,.,.
COc1ccc(C2C(C#N)=C(N)Oc3cccc(O)c32)cc1 (centres undefined),i,i,28*,i,i,i,i,i,i
O=C(c1ccc(Cl)cc1)N1CCCOC1,i,i,50*,i,i,i,i,i,i
Cc1onc(-c2ccccc2)c1C(=O)NNC(=S)NC(=O)/C=C/c1ccccc1,i,i,95*,i,i,455%*,i,i,72*
CC(=O)/C(=N/Nc1ccc([N+](=O)[O-])cc1)N1CCCc2ccccc21,i,i,i,i,i,.,.,.,.
COCCN(C(=O)Cn1c(C(F)(F)F)nc2ccccc21)c1c(N)n(Cc2ccccc2)c(=O)[nH]c1=O,i,i,i,i,i,.,.,.,.
Cc1cc(/C=C2\NC(=S)N(C)C2=O)ccc1N1CCCC1,i,i,91*,i,i,i,0.3*,i,203*
CCC1(C)Cc2ccccc2-c2nc(NCCO)n(-c3ccc(C)cc3)c(=O)c21 (centres undefined),i,i,39*,i,i,173%*,i,i,56*
CCOc1cc(C(=O)NC(=S)Nc2nc(C)cc(C)n2)cc(OCC)c1OCC,i,i,i,i,i,.,.,.,.
Cc1onc(-c2ccccc2)c1C(=O)NNC(=S)NC(=O)c1ccc(Cl)cc1Cl,i,i,180*,i,i,714%*,i,i,115*
Cc1ccc(NC(=O)Cn2nnc(-c3ccccc3NC(=O)c3cccs3)n2)cc1,i,i,i,i,i,.,.,.,.
